Assay results taken from PubChem BioAssay AID588776 (Johns Hopkins Ion Channel Center, 2011).
Activity calls are given as the source filed them.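 How the source made its calls: active means peak inhibition of the KCNK3 potassium channel above 30% at some tested dose, plus a fitted dose response curve; inactive means no inhibition at any dose, or no curve could be fitted.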

Target: Potassium channel subfamily K member 3 (Rattus norvegicus) (UniProt O54912)
Assay: KCNK3 channel inhibition in expressing cells, SAR follow-up, selectivity assay for KCNK9 inhibitor project, cell-based, FluxOR thallium flux, CRC set 1 (AID 588776)
Conditions: FluxOR thallium flux fluorescence; for flux ratio, lower = inhibition: at 30 µM (top of the series)
In short: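 Schedule: 90 min dye loading, 20 min compound exposure, both room temperature; Assay system: tetracycline-induced KCNK3-expressing CHO cells; Technique: kinetic fluorescence of FluxOR thallium-sensitive dye after stimulus addition; Evaluation: baseline-normalized fluorescence change, IC50 and Hill fit.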

Chain of Potassium channel subfamily K member 3 (Rattus norvegicus) (O54912 whole entry, looked up): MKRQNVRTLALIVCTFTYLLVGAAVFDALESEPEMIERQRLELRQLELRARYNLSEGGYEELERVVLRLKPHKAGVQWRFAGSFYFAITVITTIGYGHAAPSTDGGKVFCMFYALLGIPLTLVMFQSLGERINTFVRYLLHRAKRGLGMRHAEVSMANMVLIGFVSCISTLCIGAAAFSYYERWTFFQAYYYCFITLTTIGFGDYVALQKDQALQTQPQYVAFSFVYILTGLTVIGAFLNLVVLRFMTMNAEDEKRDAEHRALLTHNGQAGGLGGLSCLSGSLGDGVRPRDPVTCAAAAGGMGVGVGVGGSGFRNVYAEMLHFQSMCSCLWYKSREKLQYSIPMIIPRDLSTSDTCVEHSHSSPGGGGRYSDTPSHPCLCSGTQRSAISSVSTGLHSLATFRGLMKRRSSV

SMILES	IC50 [µM]	flux ratio, lower = inhibition
CC(CCC1CCCC1)n1c(-c2ccco2)n[nH]c1=S (stereo not drawn)	2.36	–
CC(C1CC2CCC1C2)n1c(-c2ccc(N(C)C)cc2)n[nH]c1=S (stereo not drawn)	–	inactive
CC(C1CC2CCC1C2)n1c(-c2ccncc2)n[nH]c1=S (stereo not drawn)	–	inactive
COc1cccc(C(=O)CSc2nnc(-c3ccco3)n2C(C)C2CC3CCC2C3)c1 (stereo not drawn)	14.7	–
CC(C1C2CCC1CC2)n1c(-c2ccco2)n[nH]c1=S (stereo not drawn)	–	inactive
CC(CC1CC2CCC1C2)n1c(-c2ccco2)n[nH]c1=S (stereo not drawn)	15.8	–
C[C@@H](C1CCCCC1)n1c(-c2ccco2)n[nH]c1=S	> 30	–
C[C@H](C1CCCCC1)n1c(-c2ccco2)n[nH]c1=S	–	inactive

Now from value to compound:

IC50 [µM]	flux ratio, lower = inhibition	SMILES
4.87	–	CC(C1CC2CCC1C2)n1c(SCC(=O)c2ccc3c(c2)OCO3)nnc1-c1ccco1 (stereo not drawn)
15.5	–	COc1ccc(CCSc2nnc(-c3ccco3)n2C(C)C2CC3CCC2C3)cc1OC (stereo not drawn)
1.22	–	CC(C1CC2CCC1C2)n1c(SCC(=O)c2ccccc2)nnc1-c1ccco1 (stereo not drawn)
–	inactive	CC(C1CC2CCC1C2)n1c(-c2cccc(N(C)C)c2)n[nH]c1=S (stereo not drawn)
7.94	–	CC(C1CC2CCC1C2)n1c(SCC(=O)c2ccc(Cl)c(Cl)c2)nnc1-c1ccco1 (stereo not drawn)
